# B1: Osa-1-4 twister ribozyme (parent)
# chain: CCGCCUAACACUGCCAAUGCCGGUCCCAAGCCCGGAUAAAAGUGGAGGGGGCGG
# Variants of: B1
# Experiment: self-cleavage, relative activity (ratio to wild type); higher = more cleavage; co-transcriptional
# Procedure, shortened: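 A DNA template was synthesised for a 54-nucleotide twister ribozyme from Oryza sativa, with 97 % wild-type base and 1 % of each other base at each of the 48 positions downstream of the cleavage site. The ribozyme cleaved itself co-transcriptionally during 2 h of in vitro transcription at 37 °C. Reverse transcription with a template-switching oligonucleotide, PCR amplification and deep sequencing followed, and cleavage status came from reads with or without upstream sequence. Relative activity is the fraction cleaved normalised to wild type.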
row,Variant,self-cleavage
1,C11G G45U,0.06
2,C11G G45A,0.05
3,C11G G45C,0.04
4,C11U G45A,0.09
5,C11U G45C,0.06
6,C11U G45U,0.09
7,G13C G50U,0.02
8,G13C G50A,0.03
9,G13C G50C,0.02
10,C11U G48C,0.06
11,C11U G48A,0.07
12,C11U G48U,0.05
13,C11G C31A,0.03
14,C11G C31U,0.08
15,C11G C31G,0.04
16,C11U G30A,0.04
17,C11U G30C,0.05
18,C11U G30U,0.03
19,C11U C21U,0.91
20,C11U C21G,0.11
21,C11U C21A,0.29
22,C11G G53C,0.04
23,C11G G53U,0.07
24,C11G G53A,0.17

row,Variant,self-cleavage
1,G13A G34U,0.05
2,G13A G34C,0.05
3,G13A G34A,0.09
4,G13A G42A,0.05
5,G13A G42C,0.04
6,G13A G42U,0.02
7,C11G C26U,0.19
8,C11G C26G,0.1
9,C11G C26A,0.03
10,C11U G47A,0.09
11,C11U G47U,0.07
12,C11U G47C,0.07
13,U12G U24G,0.04
14,U12G U24A,0.05
15,U12G U24C,0.04
16,G13A,0.17
17,G13C,0.03
18,C11U U24A,0.06
19,C11U U24G,0.06
20,C11U U24C,0.1
21,U12C U18G,0.61
22,U12C U18A,0.46
23,U12C U18C,0.38
24,U12G U37C,0.55

row,Variant,self-cleavage
1,U12G U37G,0.52
2,U12G U37A,0.6
3,C11G G54U,0.36
4,C11G G54C,0.32
5,C11G G54A,0.3
6,G13A G22U,0.04
7,G13A G22C,0.03
8,G13A G22A,0.07
9,C11U G54U,0.79
10,C11U G54C,0.8
11,C11U G54A,0.78
12,C11G G44A,0.17
13,C11G G44U,0.09
14,C11G G44C,0.11
15,G13A U43C,0.05
16,G13A U43A,0.05
17,G13A U43G,0.04
18,C11G U43C,0.08
19,C11G U43A,0.15
20,C11G U43G,0.05
21,C11G G50A,0.11
22,C11G G50U,0.42
23,C11G G50C,0.15
24,C11U C33A,0.07

row,Variant,self-cleavage
1,C11U C33U,0.51
2,C11U C33G,0.06
3,C11G G42C,0.76
4,C11G G42U,0.61
5,C11G G42A,0.75
6,C11G G19U,0.05
7,C11G G19C,0.03
8,C11G G19A,0.08
9,C11G U24G,0.04
10,C11G U24C,0.04
11,C11G U24A,0.04
12,G13A U37C,0.12
13,G13A U37A,0.13
14,G13A U37G,0.17
15,C11U C27G,0.06
16,C11U C27U,0.12
17,C11U C27A,0.14
18,G13A G23A,0.04
19,G13A G23U,0.02
20,G13A G23C,0.02
21,C11G G49A,0.05
22,C11G G49C,0.03
23,C11G G49U,0.05
24,G13A G48A,0.03

row,Variant,self-cleavage
1,G13A G48C,0.03
2,G13A G48U,0.02
3,C11G G48U,0.03
4,C11G G48C,0.03
5,C11G G48A,0.03
6,G13A G50C,0.06
7,G13A G50A,0.14
8,G13A G50U,0.08
9,C11U G53U,0.14
10,C11U G53A,0.62
11,C11U G53C,0.07
12,G13C G48U,0.01
13,G13C G48A,0.01
14,G13C G48C,0.02
15,C11G G34C,0.05
16,C11G G34U,0.04
17,C11G G34A,0.07
18,C11U C31G,0.06
19,C11U C31A,0.03
20,C11U C31U,0.37
21,G13C G42C,0.02
22,G13C G42A,0.03
23,G13C G42U,0.01
24,C11G C32A,0.04

row,Variant,self-cleavage
1,C11G C32G,0.06
2,C11G C32U,0.04
3,G13C G51A,0.02
4,G13C G19U,0.02
5,G13C G19A,0.03
6,G13C G19C,0.03
7,C11G C27U,0.06
8,C11G C27A,0.07
9,C11G C27G,0.03
10,C11U G42C,0.85
11,C11U G42A,0.93
12,C11U G42U,0.47
13,G13A U24A,0.05
14,G13A U24C,0.04
15,G13A U24G,0.01
16,C11G G47U,0.04
17,C11G G47A,0.04
18,C11G G47C,0.04
19,C11U G44A,0.8
20,C11U G44U,0.67
21,C11U G44C,0.84
22,C11G G22U,0.03
23,C11G G22C,0.04
24,C11G G22A,0.07

row,Variant,self-cleavage
1,U12A U24C,0.08
2,U12A U24A,0.07
3,U12A U24G,0.03
4,C11U C52G,0.81
5,C11U C52A,0.83
6,C11U C52U,0.98
7,C11U G23A,0.1
8,C11U G23C,0.04
9,C11U G23U,0.05
10,C11G C33G,0.07
11,C11G C33A,0.04
12,C11G C33U,0.06
13,C11U G13U,0.04
14,C11U G13C,0.04
15,C11U G13A,0.05
16,C11U C25A,0.08
17,C11U C25G,0.05
18,C11U C25U,0.52
19,C11U G51C,0.05
20,C11U G51A,0.34
21,C11U G51U,0.12
22,C11U G34U,0.19
23,C11U G34C,0.08
24,C11U G34A,0.39

row,Variant,self-cleavage
1,U12A U18C,0.76
2,U12A U18G,0.76
3,U12A U18A,0.91
4,G13A G51U,0.04
5,G13A G51A,0.05
6,G13A G51C,0.02
7,C11U U37C,1.02
8,C11U U37A,0.62
9,C11U U37G,0.94
10,C11U C9U,0.65
11,C11U C9A,0.26
12,C11U C9G,0.36
13,G13A G45C,0.02
14,G13A G45A,0.03
15,G13A G45U,0.02
16,C11U G19C,0.07
17,C11U G19U,0.1
18,C11U G19A,0.23
19,G13A U12G,0.09
20,G13A U12C,0.04
21,G13A U12A,0.07
22,C11G C52G,0.22
23,C11G C52A,0.24
24,C11G C52U,0.73

row,Variant,self-cleavage
1,C11U C20A,0.71
2,C11U C20U,0.78
3,C11U C20G,0.09
4,G13C G49A,0.01
5,G13C G49U,0.01
6,G13C G49C,0.01
7,G13A G30U,0.02
8,G13A G30C,0.02
9,G13A G30A,0.03
10,C11G G13A,0.06
11,C11G G13U,0.03
12,C11G G13C,0.02
13,G13C G45A,0.02
14,G13C G45U,0.01
15,G13C G45C,0.01
16,C11G U37G,0.71
17,C11G U37A,0.38
18,C11G U37C,0.69
19,C11U G50C,0.72
20,C11U G50A,0.44
21,C11U G50U,0.88
22,C11U C26A,0.05
23,C11U C26G,0.08
24,C11U C26U,0.6

row,Variant,self-cleavage
1,C11G C25G,0.04
2,C11G C25U,0.18
3,C11G C25A,0.04
4,G13A U18C,0.1
5,G13A U18A,0.09
6,G13A U18G,0.24
7,C11U G35A,0.65
8,C11U G35U,0.69
9,C11U G35C,0.18
10,C11G G35A,0.08
11,C11G G35C,0.05
12,C11G G35U,0.06
13,C11G G51U,0.05
14,C11G G51C,0.03
15,C11G G51A,0.07
16,G13C G30A,0.01
17,G13C G30C,0.02
18,G13C G30U,0.01
19,U12G,0.55
20,U12A,0.99
21,U12C,0.66
22,U12C U43C,0.08
23,U12C U43A,0.11
24,U12C U43G,0.09

row,Variant,self-cleavage
1,U12A U43C,0.11
2,U12A U43G,0.09
3,U12A U43A,0.13
4,G13A G35U,0.08
5,G13A G35C,0.05
6,G13A G35A,0.12
7,U12G U43A,0.08
8,U12G U43G,0.1
9,U12G U43C,0.08
10,C11G G30U,0.02
11,C11G G30A,0.03
12,C11G G30C,0.04
13,U12C U37A,0.51
14,U12C U37G,0.66
15,U12C U37C,0.44
16,G13C G44C,0.03
17,G13C G44A,0.02
18,G13C G44U,0.03
19,C11U C15A,0.21
20,C11U C15U,0.13
21,C11U C15G,0.19
22,G13C G23A,0.02
23,G13C G23U,0.02
24,G13C G23C,0.01

row,Variant,self-cleavage
1,U12C U24G,0.03
2,U12C U24C,0.06
3,U12C U24A,0.05
4,G13A G49A,0.03
5,G13A G49U,0.02
6,G13A G49C,0.02
7,C11U G22C,0.04
8,C11U G22A,0.59
9,C11U G22U,0.22
10,C11U C14U,0.17
11,C11U C14G,0.09
12,C11U C14A,0.07
13,G13A G47C,0.03
14,G13A G47U,0.03
15,G13A G47A,0.04
16,G13A G44C,0.08
17,G13A G44A,0.05
18,G13A G44U,0.07
19,C11U G49U,0.09
20,C11U G49C,0.08
21,C11U G49A,0.09
22,C11U U43A,0.62
23,C11U U43G,0.2
24,C11U U43C,0.26

row,Variant,self-cleavage
1,G13A G53A,0.06
2,G13A G53U,0.05
3,G13A G53C,0.03
4,G13C G35A,0.02
5,G13C G35C,0.02
6,G13C G35U,0.04
7,G13C G34U,0.03
8,G13C G34A,0.04
9,G13C G34C,0.02
10,C11U U12A,0.6
11,C11U U12G,0.37
12,C11U U12C,0.47
13,C11G U12G,0.08
14,C11G U12A,0.15
15,C11G U12C,0.08
16,U12G U18C,0.28
17,U12G U18A,0.39
18,U12G U18G,0.59
19,G13C G47U,0.02
20,G13C G47A,0.02
21,G13C G47C,0.01
22,G13A G54C,0.06
23,G13A G54U,0.2
24,G13A G54A,0.07

row,Variant,self-cleavage
1,G13A G19A,0.08
2,G13A G19C,0.03
3,G13A G19U,0.04
4,C11G U18C,0.24
5,C11G U18A,0.52
6,C11G U18G,0.54
7,C11U C32U,0.07
8,C11U C32G,0.08
9,C11U C32A,0.06
10,U12A U37C,1
11,U12A U37A,0.71
12,U12A U37G,1
13,C11G G23A,0.05
14,C11G G23U,0.04
15,C11G G23C,0.02
16,C11U,0.94
17,C11U U18A,0.85
18,C11U U18G,0.7
19,C11U U18C,0.71
20,G13C G22U,0.02
21,G13C G22C,0.01
22,G13C G22A,0.03

# Source: the RNAGym collection of RNA variant scans (doi:10.1002/anie.201605470)
